Six compounds from ChEMBL document CHEMBL1153769, “Novel modified steroid derivatives of androstanolone as chemotherapeutic anti-cancer agents” (Eur J Med Chem, 2009) can be followed below.

Usually IC50 stands for the point on the concentration scale where inhibition reaches its midpoint.

Data set [1] relates to Mus musculus. Description: Toxicity in mouse EAC cells transplanted Swiss albino mouse assessed as change in total WBC content at 20 mg/kg. ip dissolved in DMSO for 14 days measured after final dose by 18 hrs fasting. Also on record: dose 20 mg/kg, route intraperitoneal. The note with it: in vivo. The format is organism-based, Ehrlich. In outline: (§1)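 Reference-drug group (n = 5): mice given 2×10⁶ EAC cells in 0.2 ml i.p., then 20 mg/kg b.wt. for 14 days. Fasted 18 h after the last dose, then sacrificed. Tumour volume, haemoglobin, haematocrit, total WBC and body weight measured against normal and untreated EAC groups. Mean ± SE.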

For data set [2], the system named is Mus musculus. Description: Toxicity in mouse EAC cells transplanted Swiss albino mouse assessed as decrease in body weight at 20 mg/kg. ip dissolved in DMSO for 14 days measured after final dose by 18 hrs fasting. Further details: scale not given: the % may be the effect or the level left. The format is functional, Ehrlich. The note with it: route intraperitoneal. In short, it runs like this:
as §1

Data set [3] relates to Mus musculus. Description: Toxicity in mouse EAC cells transplanted Swiss albino mouse assessed as change in hematocrit content at 20 mg/kg. ip dissolved in DMSO for 14 days measured after final dose by 18 hrs fasting. Particulars: in vivo. Also on record: dose 20 mg/kg, route intraperitoneal. The format is organism-based, Ehrlich. In outline:
as §1

A short description of data set [4]: Antitumor activity in mouse EAC cell transplanted in Swiss albino mouse assessed as decrease in tumor volume at 20 mg/kg. ip dissolved in DMSO for 14 days measured after final dose by 18 hrs fasting. The note with it: route intraperitoneal. The data set is classed as functional, Ehrlich. In outline: as §1
Data set [5] concerns HepG2. In words: Antitumor activity against human HepG2 cells incubated with drug dissolved in DMSO after 72 hrs by MTT assay. The format is functional, cell-based. The note with it: HepG2, 72 h. In outline:
(§2)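 HepG2 cells (trypan blue viability >97%) grown in RPMI-1640 with L-glutamine and 10% fetal calf serum, seeded at 3×10³ cells/well. Compounds in olive oil or DMSO were tested at 10, 50 and 100 for 24, 48 and 72 h. MTT (0.5 mg/ml) added, formazan dissolved in DMSO, OD read at 570 nm (ref 690 nm). Reported as % growth inhibition vs control; run in triplicate.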
(In general: Tetrazolium assays rely on reduction of a dye to a coloured formazan, in cell work by metabolically active cells.)

For data set [6], the system named is HepG2. Description: Antitumor activity against human HepG2 cells incubated with drug dissolved in olive oil after 72 hrs by MTT assay. The data set is classed as functional, cell-based. Particulars: HepG2, 72 h. In short, it runs like this:
as §2

For data set [7], the system named is Mus musculus. In words: Toxicity in mouse EAC cells transplanted Swiss albino mouse assessed as change in hemoglobin content at 25 mg/kg. ip dissolved in DMSO for 14 days measured after final dose by 18 hrs fasting. The note with it: in vivo. Further details: dose 25 mg/kg, route intraperitoneal. The format is organism-based, Ehrlich. In outline: (§3)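 Mice (n = 5/group) given 2×10⁶ EAC cells in 0.2 ml i.p. Treatment was 25 mg/kg b.wt. i.p. in DMSO, every other day for 14 days. Animals were fasted 18 h after the last dose, then sacrificed. Tumour volume, haemoglobin, haematocrit, total WBC and body weight recorded. Normal and untreated EAC groups served as controls. Mean ± SE.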

For data set [8], the system named is Mus musculus. Description: Toxicity in mouse EAC cells transplanted Swiss albino mouse assessed as change in total WBC content at 25 mg/kg. ip dissolved in DMSO for 14 days measured after final dose by 18 hrs fasting. The data set is classed as organism-based, Ehrlich. Also on record: dose 25 mg/kg, route intraperitoneal. Particulars: in vivo. In outline: as §3

Data set [9] deals with HepG2. Description: Antitumor activity against human HepG2 cells incubated with drug dissolved in DMSO after 48 hrs by MTT assay. The format is functional, cell-based. Particulars: HepG2, 48 h. In short, it runs like this: as §2
The species entered for data set [10] is Mus musculus. Description: Toxicity in mouse EAC cells transplanted Swiss albino mouse assessed as loss of appetite. The data set is classed as organism-based. The note with it: ehrlich.
Data set [11] deals with Mus musculus. Description: Toxicity in mouse EAC cells transplanted Swiss albino mouse assessed as decrease in body weight at 25 mg/kg. ip dissolved in DMSO for 14 days measured after final dose by 18 hrs fasting. The format is organism-based, Ehrlich. Further details: dose 25 mg/kg, route intraperitoneal; scale not given: the % may be the effect or the level left. The note with it: in vivo. In short, it runs like this: as §3

Data set [12] concerns HepG2. In words: Antitumor activity against human HepG2 cells incubated with drug dissolved in olive oil after 48 hrs by MTT assay. The data set is classed as functional, cell-based. The note with it: HepG2, 48 h. In outline:
as §2

Data set [13] is filed under the species Mus musculus. In words: Toxicity in mouse EAC cells transplanted Swiss albino mouse assessed as induction of errection of hair. The note with it: ehrlich. The data set is classed as organism-based.
The test system of data set [14] is Mus musculus. Description: Toxicity in mouse EAC cells transplanted Swiss albino mouse assessed as change in hematocrit content at 25 mg/kg. ip dissolved in DMSO for 14 days measured after final dose by 18 hrs fasting. The data set is classed as organism-based, Ehrlich. Also on record: dose 25 mg/kg, route intraperitoneal. The note with it: in vivo. In outline:
as §3

The species entered for data set [15] is Mus musculus. Description: Toxicity in mouse EAC cells transplanted Swiss albino mouse assessed as induction of hypothermia. The data set is classed as organism-based. The note with it: ehrlich.
Data set [16] can be described thus: Antitumor activity in mouse EAC cells transplanted in Swiss albino mouse assessed as decrease in tumor volume at 25 mg/kg. ip dissolved in DMSO for 14 days measured after final dose by 18 hrs fasting. The data set is classed as functional, Ehrlich. Also on record: unit not given here. Particulars: route intraperitoneal. In outline:
as §3

The species entered for data set [17] is Mus musculus. Description: Toxicity in mouse EAC cells transplanted Swiss albino mouse assessed as induction of dizziness. The format is organism-based. Particulars: ehrlich.

Some results are limits rather than exact numbers.

In the case of `O=c1[nH]cc(F)c(=O)[nH]1` [FLUOROURACIL], the Activity in the data set on Mus musculus [1] is 6.4 /10'3mm'-3; in the data set with Mus musculus [2] it was 23%; in the data set on Mus musculus [3] it was 10.73%; in data set [4] it was 0 mL⁻¹.

Turning to `CC(=O)O[C@H]1CC[C@H]2[C@@H]3CC[C@H]4CC5=C(C[C@]4(C)[C@H]3CC[C@]12C)C(c1ccccc1)OC(N)=C5C#N` (some centres undefined), the IC50 was determined as 73 µM in the data set with HepG2 [5], 30 µM with HepG2 [6], 81 µM in the data set with HepG2 [9] and 46 µM in the data set on HepG2 [12]. The Activity in the data set on Mus musculus [7] is reported as 12.5%; in the data set with Mus musculus [8], 5.9 /10'3mm'-3; in the data set listed under Mus musculus [10], “Non-toxic”; with Mus musculus [11] it was 18.66%; in the data set listed under Mus musculus [13], “Non-toxic”; with Mus musculus [14] it was 36.6%. Also, the Activity result is “Non-toxic” in the data set listed under Mus musculus [15], 0 in [16] and “Non-toxic” in the data set listed under Mus musculus [17].

`CC(=O)O[C@H]1CC[C@H]2[C@@H]3CC[C@H]4CNC(=O)CC[C@]4(C)[C@H]3CC[C@]12C`: the IC50 in the data set on HepG2 [5] was found to be 40 µM; with HepG2 [6], 35 µM; in the data set on HepG2 [9] it was 42 µM; in the data set with HepG2 [12] it was 47 µM. For the same compound, the Activity is listed as 12.96% with Mus musculus [7]; 6.46 /10'3mm'-3 in the data set on Mus musculus [8]; “Non-toxic” in the data set listed under Mus musculus [10]; 20.33% in the data set with Mus musculus [11]; “Non-toxic” in the data set filed under Mus musculus [13]; 38.56% with Mus musculus [14]. In addition, the figures for the Activity entry (in the data set filed under Mus musculus [15]; in data set [16]; in the data set filed under Mus musculus [17]) were “Non-toxic”, 0 and “Non-toxic”, respectively.

Consider `CC(=O)O[C@H]1CC[C@H]2[C@@H]3CC[C@H]4C/C(=N/n5c(-c6ccccc6)csc5=S)CC[C@]4(C)[C@H]3CC[C@]12C`, for which the IC50 was found to be 90 µM with HepG2 [5], 37 µM with HepG2 [6], 85 µM in the data set with HepG2 [9] and 47 µM in the data set on HepG2 [12]. Besides, the Activity was 10.7% in the data set on Mus musculus [7]; 5.66 /10'3mm'-3 in the data set with Mus musculus [8]; “Non-toxic” in the data set filed under Mus musculus [10]; 20% in the data set on Mus musculus [11]; “Non-toxic” in the data set listed under Mus musculus [13]; 42.7% in the data set with Mus musculus [14]. Further, the Activity result in the data set filed under Mus musculus [15] is listed as “Non-toxic”; in data set [16] it was 0; in the data set listed under Mus musculus [17], “Non-toxic”.

As to `COc1ccc(C2Oc3nc(N)c(C#N)c(N)c3C3=C2C[C@@]2(C)[C@@H](CC[C@@H]4[C@@H]2CC[C@]2(C)[C@@H](OC(C)=O)CC[C@@H]42)C3)cc1` (some centres undefined), the IC50 was over 100 µM with HepG2 [5], 41 µM in the data set with HepG2 [6], 95 µM in the data set on HepG2 [9] and 48 µM in the data set with HepG2 [12]. The Activity in the data set on Mus musculus [7] is recorded as 12.65%; in the data set on Mus musculus [8] it was 7.35 /10'3mm'-3; in the data set filed under Mus musculus [10], “Non-toxic”; in the data set on Mus musculus [11], 21.5%; in the data set filed under Mus musculus [13], “Non-toxic”; in the data set with Mus musculus [14], 38.3%. Also, the Activity result was “Non-toxic” in the data set filed under Mus musculus [15], 0 in [16] and “Non-toxic” in the data set listed under Mus musculus [17].

With `CC(=O)O[C@H]1CC[C@H]2[C@@H]3CC[C@H]4Cc5c(C#N)c(N)n(-c6ccccc6)c(=S)c5C[C@]4(C)[C@H]3CC[C@]12C`, the IC50 in the data set on HepG2 [5] was over 100 µM; with HepG2 [6] it was 40 µM; in the data set with HepG2 [9] it was over 100 µM; in the data set on HepG2 [12], 48 µM. The Activity in the data set on Mus musculus [7] is reported as 12.6%; with Mus musculus [8] it was 5.75 /10'3mm'-3; in the data set filed under Mus musculus [10], “Non-toxic”; in the data set on Mus musculus [11], 18%; in the data set listed under Mus musculus [13], “Non-toxic”; in the data set on Mus musculus [14], 33.8%. Moreover, the results for the Activity entry (in the data set filed under Mus musculus [15]; in data set [16]; in the data set filed under Mus musculus [17]) were “Non-toxic”, 0 and “Non-toxic”, respectively.
